Source: ChEMBL document CHEMBL1255334
Activity calls are given as the source filed them. No cut-off for these calls is given here.

How the values were obtained:
Format in all cases: functional, organism-based
[1] = system: Mycobacterium tuberculosis; experiment: Antibacterial activity against Mycobacterium tuberculosis containing PZase Tyr(103)>His mutant assessed as at 100 mg/liter
How it was run: (§1)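 Clinical M. tuberculosis isolates first grown on Löwenstein-Jensen medium 3 to 4 weeks at 37°C. Radiometric BACTEC 460 test in acidified PZA test medium. Inoculum: ~McFarland 1 suspension grown in 12B medium until growth index (GI) >300. Paired vials per strain: drug-free control and PZA 100 mg/liter. Read when control GI reached 200. Resistant if PZA-vial GI >11% of control GI, susceptible if <9%.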

[2] = system: Mycobacterium tuberculosis; experiment: Antibacterial activity against Mycobacterium tuberculosis containing PZase Ile(90)>Ser mutant assessed as at 100 mg/liter; how it was run: as §1
[3] = system: Mycobacterium tuberculosis; experiment: Antibacterial activity against Mycobacterium tuberculosis containing PZase Trp(68)>Arg mutant assessed as at 100 mg/liter; how it was run: as §1
[4] = system: Mycobacterium tuberculosis; experiment: Antibacterial activity against Mycobacterium tuberculosis containing PZase Ser(67)>Pro mutant assessed as at 100 mg/liter; how it was run: as §1
[5] = system: Mycobacterium tuberculosis; experiment: Antibacterial activity against Mycobacterium tuberculosis containing PZase Ser(65)>Ser frameshift mutant assessed as at 100 mg/liter; how it was run: as §1
[6] = system: Mycobacterium tuberculosis; experiment: Antibacterial activity against Mycobacterium tuberculosis containing pncA gene with C(174)>G mutation assessed as at 100 mg/liter; how it was run: as §1
[7] = system: Mycobacterium tuberculosis; experiment: Antibacterial activity against Mycobacterium tuberculosis containing PZase Phe(58)>Leu mutant assessed as at 100 mg/liter; how it was run: as §1
[8] = system: Mycobacterium tuberculosis; experiment: Antibacterial activity against Mycobacterium tuberculosis containing PZase Pro(54)>Leu mutant assessed as at 100 mg/liter; how it was run: as §1
[9] = system: Mycobacterium tuberculosis; experiment: Antibacterial activity against Mycobacterium tuberculosis containing PZase Pro(54)>Ser mutant assessed as at 100 mg/liter; how it was run: as §1
[10] = system: Mycobacterium tuberculosis; experiment: Antibacterial activity against Mycobacterium tuberculosis containing PZase His(51)>Gln mutant assessed as at 100 mg/liter; how it was run: as §1
[11] = system: Mycobacterium tuberculosis; experiment: Antibacterial activity against Mycobacterium tuberculosis containing PZase Thr(47)>Ala mutant assessed as at 100 mg/liter; how it was run: as §1
[12] = system: Mycobacterium tuberculosis; experiment: Antibacterial activity against Mycobacterium tuberculosis containing PZase Ile(6)>Thr mutant assessed as at 100 mg/liter; how it was run: as §1
[13] = system: Mycobacterium tuberculosis; experiment: Antibacterial activity against Mycobacterium tuberculosis containing pncA gene with A(-11)>G mutation assessed as at 100 mg/liter; how it was run: as §1
[14] = system: Mycobacterium tuberculosis; experiment: Antibacterial activity against Mycobacterium tuberculosis containing PZase Ser(65)>Ser mutant assessed as at 100 mg/liter; how it was run: as §1
[15] = system: Mycobacterium tuberculosis; experiment: Antibacterial activity against Mycobacterium tuberculosis containing pncA gene with G insertion between nucleotide -33 and -32 assessed as at 100 mg/liter; how it was run: as §1
[16] = system: Mycobacterium tuberculosis; experiment: Antibacterial activity against Mycobacterium tuberculosis containing pncA gene with C insertion between nucleotide -3 and -2 assessed as at 100 mg/liter; how it was run: as §1
[17] = system: Mycobacterium tuberculosis; experiment: Antibacterial activity against Mycobacterium tuberculosis containing PZase Val(155)>Gly mutant assessed as at 100 mg/liter; how it was run: as §1
[18] = system: Mycobacterium tuberculosis; experiment: Antibacterial activity against Mycobacterium tuberculosis containing PZase Leu(172)>Pro mutant assessed as at 100 mg/liter; how it was run: as §1
[19] = system: Mycobacterium tuberculosis; experiment: Antibacterial activity against Mycobacterium tuberculosis containing PZase Met(175)>Thr mutant assessed as at 100 mg/liter; how it was run: as §1
[20] = system: Mycobacterium tuberculosis; experiment: Antibacterial activity against Mycobacterium tuberculosis containing PZase with In-frame insertion between amino acids 148 and 149 assessed as at 100 mg/liter; how it was run: as §1
[21] = system: Mycobacterium tuberculosis; experiment: Antibacterial activity against Mycobacterium tuberculosis containing PZase Thr(142)>Lys mutant assessed as at 100 mg/liter; how it was run: as §1
[22] = system: Mycobacterium tuberculosis; experiment: Antibacterial activity against Mycobacterium tuberculosis containing PZase Cys(138)>Tyr mutant assessed as at 100 mg/liter; how it was run: as §1
[23] = system: Mycobacterium tuberculosis; experiment: Antibacterial activity against Mycobacterium tuberculosis containing PZase Gly(132)>Ala mutant assessed as at 100 mg/liter; how it was run: as §1
[24] = system: Mycobacterium tuberculosis; experiment: Antibacterial activity against Mycobacterium tuberculosis containing PZase Gly(132)>Ser mutant assessed as at 100 mg/liter; how it was run: as §1
[25] = system: Mycobacterium tuberculosis; experiment: Antibacterial activity against Mycobacterium tuberculosis containing pncA gene with GG insertion between nt 391 and 392 assessed as at 100 mg/liter; how it was run: as §1
[26] = system: Mycobacterium tuberculosis; experiment: Antibacterial activity against Mycobacterium tuberculosis containing PZase Val(125)>Asp mutant assessed as at 100 mg/liter; how it was run: as §1
[27] = system: Mycobacterium tuberculosis; experiment: Antibacterial activity against Mycobacterium tuberculosis containing PZase Val(125)>Phe mutant assessed as at 100 mg/liter; how it was run: as §1
[28] = system: Mycobacterium tuberculosis; experiment: Antibacterial activity against Mycobacterium tuberculosis containing PZase Arg(123)>Pro mutant assessed as at 100 mg/liter; how it was run: as §1

Question: `NC(=O)c1cnccn1` was tested. Which Activity [1] did it give?
Answer: inactive

Question: And the Activity [2]?
Answer: inactive

Question: And the Activity [3]?
Answer: inactive

Question: And the Activity [4]?
Answer: inactive

Question: And the Activity [5]?
Answer: inactive

Question: And the Activity [6]?
Answer: inactive

Question: What about the Activity [7] of the same compound?
Answer: inactive

Question: What about the Activity [8] of the same compound?
Answer: inactive

Question: And the Activity [9]?
Answer: inactive

Question: And the Activity [10]?
Answer: inactive

Question: And the Activity [11]?
Answer: inactive

Question: What about the Activity [12] of the same compound?
Answer: inactive

Question: And the Activity [13]?
Answer: inactive

Question: What about the Activity [14] of the same compound?
Answer: Active

Question: And the Activity [15]?
Answer: Active

Question: And the Activity [16]?
Answer: Active

Question: And the Activity [17]?
Answer: inactive

Question: And the Activity [18]?
Answer: inactive

Question: What about the Activity [19] of the same compound?
Answer: inactive

Question: What about the Activity [20] of the same compound?
Answer: inactive

Question: And the Activity [21]?
Answer: inactive

Question: And the Activity [22]?
Answer: inactive

Question: And the Activity [23]?
Answer: inactive

Question: What about the Activity [24] of the same compound?
Answer: inactive

Question: And the Activity [25]?
Answer: inactive

Question: What about the Activity [26] of the same compound?
Answer: inactive

Question: What about the Activity [27] of the same compound?
Answer: inactive

Question: And the Activity [28]?
Answer: inactive
